“Also recorded” adds a separate entry of the source.
Experiments:
[1] = format: in vivo, human (Chinese patients)
[2] = Safety: treatment-emergent adverse events, NCI CTCAE v4.03; format: in vivo, human (Chinese patients)
In short: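 Patients took oral test compound at 320 mg QD or 160 mg BID until progression or unacceptable toxicity. AEs were graded per NCI CTCAE v4.03, and treatment-emergent AEs were summarized. AEs of special interest included haemorrhage, atrial fibrillation/flutter, hypertension, second primary malignancies, tumour lysis syndrome, infections and cytopenias. Percentages use patients receiving ≥1 dose as the denominator.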

For `C=CC(=O)N1CCC([C@@H]2CCNc3c(C(N)=O)c(-c4ccc(Oc5ccccc5)cc4)nn32)CC1` [zanubrutinib], the half-life ([1]; human, plasma, oral) was 2.3 to 3.4 h, the “time of C max post dose” value ([1]; oral 160 mg and 320 mg doses) was ~ 2 h and the “Anaemia, TEAE any grade” value ([2]; 160 mg BID (n = 34)) was 12 (35.3) n (%). The “Anaemia, grade ≥ 3 TEAE” value ([2]; 160 mg BID (n = 34)) was 4 (11.8) n (%), the “Atrial fibrillation/flutter, any grade TEAE of special interest” value ([2]; 160 mg BID (n = 34)) was 0 (0.0) n (%) and the “Cough, TEAE any grade” value ([2]; 160 mg BID (n = 34)) was 5 (14.7) n (%). The “Cytopenias: Anaemia, any grade TEAE of special interest” value (from here on “Cytopenias: Anaemia, any grade TEAE”) ([2]; 160 mg BID (n = 34)) was 14 (41.2) n (%), the “Cytopenias: Neutropenia, any grade TEAE of special interest” value (“Cytopenias: Neutropenia, any grade TEAE” below) ([2]; 160 mg BID (n = 34)) was 18 (52.9) n (%) and the “Cytopenias: Thrombocytopenia, any grade TEAE of special interest” value (shortened to “Cytopenias: Thrombocytopenia”) ([2]; 160 mg BID (n = 34)) was 9 (26.5) n (%). The “Haemorrhage, any grade TEAE of special interest” value ([2]; 160 mg BID (n = 34)) was 11 (32.4) n (%), the “Hematuria, TEAE any grade” value ([2]; 160 mg BID (n = 34)) was 6 (17.6) n (%) and the “Hypertension, any grade TEAE of special interest” value (from here on “Hypertension, any grade TEAE”) ([2]; 160 mg BID (n = 34)) was 0 (0.0) n (%). For the same molecule, the “Hyperuricemia, TEAE any grade” value ([2]; 160 mg BID (n = 34)) was 6 (17.6) n (%), the “Infections, any grade TEAE of special interest” value (“Infections, any grade TEAE” for short) ([2]; 160 mg BID (n = 34)) was 19 (55.9) n (%) and the “Major haemorrhage, any grade TEAE of special interest” value (shortened to “Major haemorrhage, any grade TEAE”) ([2]; 160 mg BID (n = 34)) was 1 (2.9) n (%). The “Neutropenia, grade ≥ 3 TEAE” value ([2]; 160 mg BID (n = 34)) was 4 (11.8) n (%), the “Neutrophil count decreased, TEAE any grade” value ([2]; 160 mg BID (n = 34)) was 17 (50.0) n (%) and the “Neutrophil count decreased, grade ≥ 3 TEAE” value ([2]; 160 mg BID (n = 34)) was 6 (17.6) n (%). The “Patients with ≥1 TEAE of special interest, any grade” value (shortened to “Patients with ≥1 TEAE”) ([2]; 160 mg BID (n = 34)) was 30 (88.2) n (%), the “Patients with ≥1 any‐grade TEAE” value ([2]; 160 mg BID (n = 34)) was 33 (97.1) n (%) and the “Patients with ≥1 grade 3 or higher TEAE” value ([2]; 160 mg BID (n = 34)) was 18 (52.9) n (%). For the same molecule, the “Platelet count decreased, TEAE any grade” value ([2]; 160 mg BID (n = 34)) was 8 (23.5) n (%), the “Platelet count decreased, grade ≥ 3 TEAE” value ([2]; 160 mg BID (n = 34)) was 1 (2.9) n (%) and the “Pneumonia, TEAE any grade” value ([2]; 160 mg BID (n = 34)) was 6 (17.6) n (%). For the same molecule, the “Pneumonia, grade ≥ 3 TEAE” value ([2]; 160 mg BID (n = 34)) was 3 (8.8) n (%), the “Rash, TEAE any grade” value ([2]; 160 mg BID (n = 34)) was 8 (23.5) n (%) and the “Second primary malignancies, any grade TEAE of special interest” value ([2]; 160 mg BID (n = 34)) was 0 (0.0) n (%). The “Thrombocytopenia, grade ≥ 3 TEAE” value ([2]; 160 mg BID (n = 34)) was 1 (2.9) n (%), the “Tumour lysis syndrome, any grade TEAE of special interest” value (“Tumour lysis syndrome, any grade TEAE” for short) ([2]; 160 mg BID (n = 34)) was 0 (0.0) n (%) and the “Upper respiratory tract infection, TEAE any grade” value ([2]; 160 mg BID (n = 34)) was 10 (29.4) n (%). The “Upper respiratory tract infection, grade ≥ 3 TEAE” value ([2]; 160 mg BID (n = 34)) was 2 (5.9) n (%), the “Weight increased, TEAE any grade” value ([2]; 160 mg BID (n = 34)) was 5 (14.7) n (%) and the “White blood cell count decreased, TEAE any grade” value ([2]; 160 mg BID (n = 34)) was 11 (32.4) n (%). The “White blood cell count decreased, grade ≥ 3 TEAE” value ([2]; 160 mg BID (n = 34)) was 1 (2.9) n (%), the “White blood cell count increased, grade ≥ 3 TEAE” value (from here on “White blood cell count increased”) ([2]; 160 mg BID (n = 34)) was 2 (5.9) n (%) and the “Anaemia, TEAE any grade” value ([2]; 320 mg QD (n = 10)) was 4 (40.0) n (%). For the same molecule, the “Anaemia, grade ≥ 3 TEAE” value ([2]; 320 mg QD (n = 10)) was 1 (10.0) n (%), the “Atrial fibrillation/flutter, any grade TEAE of special interest” value ([2]; 320 mg QD (n = 10)) was 0 (0.0) n (%) and the “Cough, TEAE any grade” value ([2]; 320 mg QD (n = 10)) was 3 (30.0) n (%). The “Cytopenias: Anaemia, any grade TEAE” value ([2]; 320 mg QD (n = 10)) was 4 (40.0) n (%), the “Cytopenias: Neutropenia, any grade TEAE” value ([2]; 320 mg QD (n = 10)) was 7 (70.0) n (%) and the “Cytopenias: Thrombocytopenia” value ([2]; 320 mg QD (n = 10)) was 3 (30.0) n (%). For the same molecule, the “Haemorrhage, any grade TEAE of special interest” value ([2]; 320 mg QD (n = 10)) was 4 (40.0) n (%), the “Hematuria, TEAE any grade” value ([2]; 320 mg QD (n = 10)) was 3 (30.0) n (%) and the “Hypertension, any grade TEAE” value ([2]; 320 mg QD (n = 10)) was 1 (10.0) n (%). For the same molecule, the “Hyperuricemia, TEAE any grade” value ([2]; 320 mg QD (n = 10)) was 3 (30.0) n (%), the “Infections, any grade TEAE” value ([2]; 320 mg QD (n = 10)) was 7 (70.0) n (%) and the “Major haemorrhage, any grade TEAE” value ([2]; 320 mg QD (n = 10)) was 0 (0.0) n (%). For the same molecule, the “Neutropenia, grade ≥ 3 TEAE” value ([2]; 320 mg QD (n = 10)) was 0 (0.0) n (%), the “Neutrophil count decreased, TEAE any grade” value ([2]; 320 mg QD (n = 10)) was 7 (70.0) n (%) and the “Neutrophil count decreased, grade ≥ 3 TEAE” value ([2]; 320 mg QD (n = 10)) was 5 (50.0) n (%). For the same molecule, the “Patients with ≥1 TEAE” value ([2]; 320 mg QD (n = 10)) was 10 (100.0) n (%), the “Patients with ≥1 any‐grade TEAE” value ([2]; 320 mg QD (n = 10)) was 10 (100.0) n (%) and the “Patients with ≥1 grade 3 or higher TEAE” value ([2]; 320 mg QD (n = 10)) was 6 (60.0) n (%). For the same molecule, the “Platelet count decreased, TEAE any grade” value ([2]; 320 mg QD (n = 10)) was 2 (20.0) n (%), the “Platelet count decreased, grade ≥ 3 TEAE” value ([2]; 320 mg QD (n = 10)) was 1 (10.0) n (%) and the “Pneumonia, TEAE any grade” value ([2]; 320 mg QD (n = 10)) was 3 (30.0) n (%). The “Pneumonia, grade ≥ 3 TEAE” value ([2]; 320 mg QD (n = 10)) was 0 (0.0) n (%), the “Rash, TEAE any grade” value ([2]; 320 mg QD (n = 10)) was 2 (20.0) n (%) and the “Second primary malignancies, any grade TEAE of special interest” value ([2]; 320 mg QD (n = 10)) was 0 (0.0) n (%). For the same molecule, the “Thrombocytopenia, grade ≥ 3 TEAE” value ([2]; 320 mg QD (n = 10)) was 1 (10.0) n (%), the “Tumour lysis syndrome, any grade TEAE” value ([2]; 320 mg QD (n = 10)) was 0 (0.0) n (%) and the “Upper respiratory tract infection, TEAE any grade” value ([2]; 320 mg QD (n = 10)) was 5 (50.0) n (%). For the same molecule, the “Upper respiratory tract infection, grade ≥ 3 TEAE” value ([2]; 320 mg QD (n = 10)) was 2 (20.0) n (%), the “Weight increased, TEAE any grade” value ([2]; 320 mg QD (n = 10)) was 3 (30.0) n (%) and the “White blood cell count decreased, TEAE any grade” value ([2]; 320 mg QD (n = 10)) was 3 (30.0) n (%). The “White blood cell count decreased, grade ≥ 3 TEAE” value ([2]; 320 mg QD (n = 10)) was 1 (10.0) n (%), the “White blood cell count increased” value ([2]; 320 mg QD (n = 10)) was 1 (10.0) n (%) and the “Anaemia, TEAE any grade” value ([2]; Total (N = 44)) was 16 (36.4) n (%). For the same molecule, the “Anaemia, grade ≥ 3 TEAE” value ([2]; Total (N = 44)) was 5 (11.4) n (%), the “Atrial fibrillation/flutter, any grade TEAE of special interest” value ([2]; Total (N = 44)) was 0 (0.0) n (%) and the “Cough, TEAE any grade” value ([2]; Total (N = 44)) was 8 (18.2) n (%). The “Cytopenias: Anaemia, any grade TEAE” value ([2]; Total (N = 44)) was 18 (40.9) n (%), the “Cytopenias: Neutropenia, any grade TEAE” value ([2]; Total (N = 44)) was 25 (56.8) n (%) and the “Cytopenias: Thrombocytopenia” value ([2]; Total (N = 44)) was 12 (27.3) n (%). For the same molecule, the “Haemorrhage, any grade TEAE of special interest” value ([2]; Total (N = 44)) was 15 (34.1) n (%), the “Hematuria, TEAE any grade” value ([2]; Total (N = 44)) was 9 (20.5) n (%) and the “Hypertension, any grade TEAE” value ([2]; Total (N = 44)) was 1 (2.3) n (%). The “Hyperuricemia, TEAE any grade” value ([2]; Total (N = 44)) was 9 (20.5) n (%), the “Infections, any grade TEAE” value ([2]; Total (N = 44)) was 26 (59.1) n (%) and the “Major haemorrhage, any grade TEAE” value ([2]; Total (N = 44)) was 1 (2.3) n (%). The “Neutropenia, grade ≥ 3 TEAE” value ([2]; Total (N = 44)) was 4 (9.1) n (%), the “Neutrophil count decreased, TEAE any grade” value ([2]; Total (N = 44)) was 24 (54.5) n (%) and the “Neutrophil count decreased, grade ≥ 3 TEAE” value ([2]; Total (N = 44)) was 11 (25.0) n (%). The “Patients with ≥1 TEAE” value ([2]; Total (N = 44)) was 40 (90.9) n (%), the “Patients with ≥1 any‐grade TEAE” value ([2]; Total (N = 44)) was 43 (97.7) n (%) and the “Patients with ≥1 grade 3 or higher TEAE” value ([2]; Total (N = 44)) was 24 (54.5) n (%). For the same molecule, the “Platelet count decreased, TEAE any grade” value ([2]; Total (N = 44)) was 10 (22.7) n (%), the “Platelet count decreased, grade ≥ 3 TEAE” value ([2]; Total (N = 44)) was 2 (4.5) n (%) and the “Pneumonia, TEAE any grade” value ([2]; Total (N = 44)) was 9 (20.5) n (%). For the same molecule, the “Pneumonia, grade ≥ 3 TEAE” value ([2]; Total (N = 44)) was 3 (6.8) n (%), the “Rash, TEAE any grade” value ([2]; Total (N = 44)) was 10 (22.7) n (%) and the “Second primary malignancies, any grade TEAE of special interest” value ([2]; Total (N = 44)) was 0 (0.0) n (%). For the same molecule, the “Thrombocytopenia, grade ≥ 3 TEAE” value ([2]; Total (N = 44)) was 2 (4.5) n (%), the “Tumour lysis syndrome, any grade TEAE” value ([2]; Total (N = 44)) was 0 (0.0) n (%) and the “Upper respiratory tract infection, TEAE any grade” value ([2]; Total (N = 44)) was 15 (34.1) n (%). For the same molecule, the “Upper respiratory tract infection, grade ≥ 3 TEAE” value ([2]; Total (N = 44)) was 4 (9.1) n (%), the “Weight increased, TEAE any grade” value ([2]; Total (N = 44)) was 8 (18.2) n (%) and the “White blood cell count decreased, TEAE any grade” value ([2]; Total (N = 44)) was 14 (31.8) n (%). For the same molecule, the “White blood cell count decreased, grade ≥ 3 TEAE” value ([2]; Total (N = 44)) was 2 (4.5) n (%), the “White blood cell count increased” value ([2]; Total (N = 44)) was 3 (6.8) n (%) and the “AEs leading to dose reduction” value ([2]; all 44 patients) was “no AEs leading to dose reduction”. The “neutrophil count decreased, most common adverse event (any grade)” value ([2]; all 44 patients) was 54.5%, the “neutrophil count decreased, most common grade 3 or higher AE” value ([2]; all 44 patients) was 25.0% and the “patients with AEs leading to dose interruption” value ([2]; all 44 patients) was 18.2%. The “patients with AEs leading to treatment discontinuation” value ([2]; all 44 patients) was 4.5%, the “reports of second primary malignancies, tumour lysis syndrome, atrial fibrillation/flutter” value ([2]; all 44 patients) was “no reports” and the “grade of haemorrhagic events” value ([2]; all events except one non‐serious grade 3 purpura) was “grade 1–2; also recorded: grade 1 or 2”. The “dose‐limiting toxicity (DLT) events” value ([2]; part I, 160 mg BID and 320 mg QD) was “No DLT events”.
